Only some compounds are listed: those with a hit (about 3.8% of all), similar ones and a draw of the others.
Kir21 block: blocks the mouse Kir2.1 inward-rectifier potassium channel. P35561. HEK293-Kir2.1, FluxOR thallium flux fluorescence; stronger effect = lower value. B-score at 10 µM. hit rate 0.85% among 310,000. AID 1672;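 active means fluorescence ratio B-score at or below minus 3 SD of library scores, with starting-brightness B-score within 2 SD, cut at about -4.2 in these data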;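 further: channel flux triggered by added potassium and thallium sulfate stimulus; B-score of peak minus minimum fluorescence over baseline after thallium stimulus; more negative B-score means stronger Kir2.1 block with less thallium influx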
hERG rescue: compounds protecting human hERG from proarrhythmic drug block | Q12809 | CHO-hERG, FluxOR thallium flux, dofetilide IC70 present | activation (rescue from dofetilide block), less the hit threshold, % at 10 µM | hit rate 0.51% among 310,000;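 active means activation above the mean of controls blocked by dofetilide plus 5 SD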;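 further: thallium influx through hERG after potassium depolarization seen as dye fluorescence rise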
KCNK3 block: human KCNK3 channel inhibition, primary screen | B-score at 10 µM | AID 602410 | hit rate 0.84% among 340,000 | CHO-KCNK3 thallium flux, FluxOR fluorescence; stronger effect = lower value | O14649;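 active means B-score under library mean minus 4 SD, starting fluorescence ratio at most library mean plus 5 SD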;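 further: more negative B-score means stronger inhibition of thallium flux through KCNK3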
Target sequence (O14649 whole entry, looked up): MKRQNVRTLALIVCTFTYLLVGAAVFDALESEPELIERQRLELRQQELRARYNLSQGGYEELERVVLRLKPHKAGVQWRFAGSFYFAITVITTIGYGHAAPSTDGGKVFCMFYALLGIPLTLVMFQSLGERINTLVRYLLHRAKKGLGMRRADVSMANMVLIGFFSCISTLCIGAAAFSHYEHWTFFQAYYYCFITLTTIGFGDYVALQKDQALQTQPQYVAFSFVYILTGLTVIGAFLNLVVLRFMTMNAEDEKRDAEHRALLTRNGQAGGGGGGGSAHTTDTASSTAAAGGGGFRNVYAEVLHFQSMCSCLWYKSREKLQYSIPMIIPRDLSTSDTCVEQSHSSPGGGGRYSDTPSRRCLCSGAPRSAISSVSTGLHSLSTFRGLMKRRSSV
KCNK9 inh: inhibitors of human KCNK9 two-pore domain potassium channel; HEK293 KCNK9, FluxOR thallium flux fluorescence; stronger effect = lower value; B-score at 10 µM; hit rate 1.2% among 310,000; AID 488922;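 active means ratio B-score over 3 SD below the library mean, with starting fluorescence within 5 SD of its mean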;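 further: negative B-score means less thallium flux so channel inhibition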
KCNQ1 pot: potentiators or activators of human KCNQ1 potassium channel | B-score at 10 µM | hit rate 0.35% among 310,000 | CHO-K1 KCNQ1, thallium flux FluxOR fluorescence; stronger effect = higher value | AID 2648 | P51787;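 active means fluorescence ratio B-score, a plate-corrected score, at least three library SD, with initial intensity B-score within 5 SD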
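Medium – assay buffer, equal DMSO in all wells · Material – CHO-K1 cell line with stable KCNQ1 potassium channel expression · Signal – kinetic FluxOR thallium fluorescence, 10-s 1-Hz baseline, 110-s post-stimulus read · Compound – single concentration per compound, DMSO matched to controls · Schedule – 37 °C overnight plating, 90-min dark dye load, 20-min compound pretreatment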
KCNQ1 inh: inhibitors of human KCNQ1 potassium channel. P51787. CHO-K1 KCNQ1, FluxOR thallium flux fluorescence; stronger effect = higher value. B-score at 10 µM. hit rate 1.3% among 310,000. AID 2642;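 active means compounds whose thallium flux B-score, printed positive for inhibition, exceeds three library SD while starting fluorescence stays within three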;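 further: channel opened by potassium depolarization with thallium stimulus after 20 min compound exposure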
Each line names hits and unclear results; the compound was inactive in the other large screens.

O=C(Cc1ccc(F)cc1)Nc1ccccc1N1CCCC1	Kir21 block -5.4
Cc1ccc(C)c(NC(=O)CN(C)C(=O)c2nn(C)c(=O)c3ccccc23)c1	none
CCn1c(NCc2c[nH]c3ccccc23)nc2ccccc21	none
CCCc1nc(SCC(=O)Nc2cc(Cl)ccc2OC)c2c(=O)n(C)c(=O)n(C)c2n1	KCNQ1 pot 14 (no result: KCNK3 block)
Cc1ccc(CN2CCC(C(=O)Nc3ccc(Oc4cccnc4)cc3)CC2)cc1	Kir21 block -4.8
CCOCCCNC(=O)c1cn(CC)c2ccc(S(=O)(=O)N(C)C3CCCCC3)cc2c1=O	KCNQ1 inh 7
CCN(CC)Cc1ccccc1CNC(=O)c1cccc(S(=O)(=O)Nc2ccc3c(c2)OCO3)c1	KCNK3 block -9.3 (no result: Kir21 block, hERG rescue, KCNK9 inh, KCNQ1 pot, KCNQ1 inh)
COc1ccc(CNc2ncnc3sccc23)cc1	none
COc1ccc(/C=N/N2C(=O)c3ccccc3C2=O)cc1	none
CCN(CC)C(=O)COc1ccc2oc(C)c(C(=O)OC(C)C)c2c1	Kir21 block -4.25
C=Cc1ccc(C(=O)NC2CCCN(Cc3ccccc3F)C2)cc1 (stereo not given)	none
COc1cc(CNC(=O)c2cccc(COc3ccc(Cl)cc3)c2)cc(OC)c1	none
NNC(=O)c1cc2c(N3CCC(Cc4ccccc4)CC3)ncnc2s1	KCNQ1 inh 6
COc1ccc(NC(=O)CCNS(=O)(=O)c2ccc3[nH]c(=O)oc3c2)cc1Cl	none
CCOC(=O)c1sc(=NC(=O)c2cccs2)n(C)c1C	none
COc1ccc(NC(=O)c2ccc(COCC(F)(F)C(F)F)cc2)cc1	hERG rescue 12.6
CSc1cccc(NC(=O)CN2C(=O)c3ccccc3S2(=O)=O)c1	hERG rescue 6.5, KCNQ1 pot 21
COc1ccc(/C=C(/NC(=O)c2ccccc2)C(=O)N2CCOCC2)cc1OC	none
CCCN(CCC)C(=S)NC1CC2C=CC1C2 (stereo not given)	Kir21 block -4.7
COc1ccc(N2CCN(C(C)C(=O)N(C)Cc3ccccc3)CC2)cc1 (stereo not given)	none
CCCCCOc1ccc(CSC(=N)N)cc1[N+](=O)[O-]	Kir21 block -8.5
O=C(c1ccco1)N1CCC(c2nc3c(nnn3Cc3c(Cl)cccc3Cl)c(=O)[nH]2)CC1	none
Cc1ccc(S(=O)(=O)C(C#N)c2nc3ccccc3nc2N2CCN(C)CC2)cc1 (stereo not given)	none
O=C(COc1ccccc1C(=O)Nc1ccccc1)NCCc1ccccc1	none
CCOc1ccc(-c2cc(N3C(=O)Nc4ccccc4N3O)n[nH]2)cc1	none
Fc1cc(Br)ccc1COc1ccc(-c2nnco2)cc1	none
c1ccc(C2OC3c4cccc5cccc(c45)C3N2c2ccccc2)cc1 (stereo not given)	KCNK9 inh -7.88
CC(C)CN(CC(C)C)C(=O)CN1C(=O)NC2(CCc3ccccc3C2)C1=O (stereo not given)	none
CN(Cc1nc(-c2cccnc2)no1)S(=O)(=O)c1ccc2ccccc2c1	Kir21 block -4.85
O=[N+]([O-])c1ccccc1Oc1ccc(S(=O)(=O)N2CCOCC2)cc1	none (no result: Kir21 block, hERG rescue, KCNK9 inh, KCNQ1 pot, KCNQ1 inh)
Cc1ccc(/C=N/Nc2nc(N3CCCCC3)nc(N3CCCCC3)n2)o1	none
CC1(C)CC(=O)C(C(C2=C(O)CC(C)(C)CC2=O)c2ccc(Br)s2)C(=O)C1 (stereo not given)	Kir21 block -7.36
CC(=O)c1cc2ccc(O)cc2oc1=O	KCNQ1 inh 7
N#Cc1ccc(C(=O)NNC(=O)c2cccc(S(=O)(=O)N3CCOCC3)c2)cc1	none (no result: Kir21 block, hERG rescue, KCNK9 inh, KCNQ1 pot, KCNQ1 inh)
CCn1ncc(Cl)c1C(=O)NC(=S)Nc1c(C)cc(C)cc1[N+](=O)[O-]	hERG rescue 5.8
[O-][n+]1cccc(C(O)c2ccccc2)c1 (stereo not given)	none
Cn1c(O)c(N=NC(=S)Nc2ccccc2F)c2cc(S(=O)(=O)N3CCOCC3)ccc21	hERG rescue 11.3
O=C(CCCn1nnnc1CN1CCOCC1)N1CCN(c2ccccc2F)CC1	KCNQ1 pot 8
CCCCCn1nc(C(=O)N2CCc3ccccc32)c2ccccc2c1=O	KCNK3 block -10 (no result: Kir21 block, hERG rescue, KCNK9 inh, KCNQ1 pot, KCNQ1 inh)
c1coc(-c2nc3c([nH]2)CCc2nonc2-3)c1	none
Cc1ccc(-n2c(C)cc(C3=NNC(=NC4CC4)SC3)c2C)cc1C	KCNQ1 inh 7
CCCCN(C)C(=O)CCCc1c[nH]c2ccccc12	KCNK9 inh -7.8
Cc1ccc(NC(=O)/C(=C\c2cccnc2)NC(=O)c2ccccc2)cc1	none
CCOP(=O)(OCC)C(NCc1ccccc1)c1ccc(Br)cc1 (stereo not given)	Kir21 block -4.26
Cc1cccc(NC(=O)c2ccc(C(=O)c3ccccc3)cc2)n1	none
O=C(NC1CC1)C1=C[C@H](c2csc3ccccc23)C[C@H](OCc2ccc(CO)cc2)O1	none
Fc1ccc(N2CCN(Cc3cnc(N4CCOCC4)s3)CC2)cc1	none
C=CCOC(=O)c1cn(CC)c2nc(C)ccc2c1=O	none
CCOC(=O)N1CCN(S(=O)(=O)c2ccc3c4c(cccc24)C(=O)N3)CC1	none
COc1ccc(/C=C/C(=O)Nc2cccnc2Cl)cc1	none
CN(C(=O)c1ccc(Br)o1)C1(C)CCS(=O)(=O)C1 (stereo not given)	none
Cc1cc(Cl)c(OCCOCCN2CCCC(C)C2)c(Br)c1 (stereo not given)	Kir21 block -4.28
CCN(CC(=O)Nc1ccc(OC)cc1)C(=O)c1ccc2c(=O)n3c(nc2c1)CCC3	none (no result: Kir21 block, hERG rescue, KCNK9 inh, KCNQ1 pot, KCNQ1 inh)
O=C(NCCCNC(=O)c1ccco1)c1ccc(F)cc1	none
CCCCn1nc(C(=O)Nc2ccc3c(c2)OCO3)c2ccccc2c1=O	KCNK3 block -10 (no result: Kir21 block, hERG rescue, KCNK9 inh, KCNQ1 pot, KCNQ1 inh)
C[C@H]1C=C(C(=O)NCc2ccccc2)O[C@@H](OCc2ccc(CO)cc2)C1	none
CC(=O)N1CCN(c2ccccc2NC(=O)COc2ccccc2C)CC1	none
CCCCNC(=S)NC(=O)c1ccc([N+](=O)[O-])cc1	KCNQ1 pot 10
C=CCNc1nc2ccccc2nc1NS(=O)(=O)c1ccc(F)cc1	none
COc1ccc(COc2cc(-c3cccc(OC)c3)nc3ccc(NC(=O)c4cccnc4)cc23)cc1	KCNQ1 inh 6
O=C(Nc1ccccc1C(=O)NC(Cc1ccccc1)C(=O)NC1CCCCC1)c1ccccc1 (stereo not given)	none
